Reference: ChEMBL document CHEMBL1641417, “Cytotoxicity and topoisomerase I/II inhibition of glycosylated 2-phenyl-indoles, 2-phenyl-benzo[b]thiophenes and 2-phenyl-benzo[b]furans” (Bioorg Med Chem, 2011)
The source made the active and inactive calls. The calls are words filed in the database; no cut-off is given here.

What was measured:
[1] = tested on: Vero; assay: Cytotoxicity against african green monkey Vero cells after 3 days by MTS assay; format: cell-based; details: Chlorocebus sabaeus, 72 h
Method in brief: (§1)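 Non-tumour cells were CRL-7761 human skin, Vero monkey kidney (DMEM high glucose, 5% FBS, 10 mM HEPES) and NIH/3T3 mouse (DMEM, 10% calf serum). Cells were seeded, left 24 h, then switched to serum-free DMEM-F12 with albumin, transferrin and insulin, with or without compound. Exposure was 3 days at 37 °C.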

[2] = tested on: HT-29; assay: Cytotoxicity against human HT-29 cells at 25 uM after 72 hrs by MTS assay
[3] = tested on: HepG2; assay: Cytotoxicity against human HepG2 cells after 72 hrs by MTS assay; details: HepG2, 72 h
[4] = tested on: HepG2; assay: Cytotoxicity against human HepG2 cells assessed as cell viability at 25 uM after 24 hrs by MTS assay; format: functional; details: HepG2, 24 h, read-out: Activity
[5] = target: T1, DNA topoisomerase 1 (Homo sapiens) (UniProt P11387); assay: Inhibition of human recombinant DNA topoisomerase 1-mediated DNA cleavage assessed as decrease in relaxation of supercoiled plasmid substrate DNA at 100 uM after 30 mins by agarose gel electrophoresis
T1 sequence (whole entry): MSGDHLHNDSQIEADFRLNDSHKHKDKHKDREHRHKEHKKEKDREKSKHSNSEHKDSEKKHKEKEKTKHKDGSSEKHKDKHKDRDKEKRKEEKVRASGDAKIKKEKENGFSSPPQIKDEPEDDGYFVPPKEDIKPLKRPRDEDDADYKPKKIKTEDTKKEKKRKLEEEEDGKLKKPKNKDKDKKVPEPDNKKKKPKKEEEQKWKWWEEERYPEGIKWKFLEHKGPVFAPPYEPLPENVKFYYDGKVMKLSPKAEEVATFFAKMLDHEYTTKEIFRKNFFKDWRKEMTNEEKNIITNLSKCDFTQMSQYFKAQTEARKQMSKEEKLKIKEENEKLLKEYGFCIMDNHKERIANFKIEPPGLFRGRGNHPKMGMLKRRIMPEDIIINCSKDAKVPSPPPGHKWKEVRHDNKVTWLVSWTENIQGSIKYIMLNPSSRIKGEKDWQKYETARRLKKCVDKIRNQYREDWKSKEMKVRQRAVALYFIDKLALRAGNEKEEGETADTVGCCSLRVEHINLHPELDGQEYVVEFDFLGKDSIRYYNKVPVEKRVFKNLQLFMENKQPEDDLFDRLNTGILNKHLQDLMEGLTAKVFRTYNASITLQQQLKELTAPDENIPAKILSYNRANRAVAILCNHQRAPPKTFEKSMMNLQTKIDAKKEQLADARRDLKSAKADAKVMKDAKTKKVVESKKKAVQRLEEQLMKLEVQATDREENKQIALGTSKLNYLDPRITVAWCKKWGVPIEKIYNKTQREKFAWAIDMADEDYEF

[6] = target: DNA topoisomerase 2-alpha (Homo sapiens) (UniProt P11388); assay: Induction of poisoning activity in human recombinant DNA topoisomerase 2alpha assessed as enhancement of in relaxation of supercoiled plasmid substrate DNA at 100 uM after 30 mins by agarose gel electrophoresis
Method in brief: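 For topo IIα cleavage, 0.25 µg supercoiled pRYG was incubated with 4 units of human topoisomerase IIα (p170) in Tris buffer with 2 mM ATP and 10 mM MgCl2 for 30 min at 37 °C. Workup was SDS stop, proteinase K, extraction and agarose electrophoresis. Poisoning was judged by appearance of a linear DNA band.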

[7] = Cytotoxicity against mouse NIH/3T3 cells after 3 days by MTS assay; format: cell-based; details: NIH3T3, 72 h; method in brief: as §1
[8] = tested on: MCF7; assay: Cytotoxicity against human MCF7 cells assessed as cell viability at 25 uM after 72 hrs by MTS assay; details: MCF7, 72 h
[9] = target: DNA topoisomerase 2-alpha (Homo sapiens) (UniProt P11388); assay: Inhibition of human recombinant DNA topoisomerase 2alpha-mediated DNA cleavage assessed as decrease in relaxation of supercoiled plasmid substrate DNA at 20 uM after 30 mins by agarose gel electrophoresis
[10] = tested on: HT-29; assay: Cytotoxicity against human HT-29 cells assessed as cell viability at 25 uM after 72 hrs by MTS assay; details: HT-29, 72 h
[11] = target: T1, DNA topoisomerase 1 (Homo sapiens); assay: Inhibition of human recombinant DNA topoisomerase 1-mediated DNA cleavage assessed as decrease in relaxation of supercoiled plasmid substrate DNA at 40 uM after 30 mins by agarose gel electrophoresis
[12] = tested on: MCF7; assay: Cytotoxicity against human MCF7 cells after 72 hrs by MTS assay; details: MCF7, 72 h
[13] = target: DNA topoisomerase 2-alpha (Homo sapiens) (UniProt P11388); assay: Inhibition of human recombinant DNA topoisomerase 2alpha-mediated DNA cleavage assessed as decrease in relaxation of supercoiled plasmid substrate DNA at 40 uM after 30 mins by agarose gel electrophoresis
[14] = tested on: MCF7; assay: Cytotoxicity against human MCF7 cells at 25 uM after 72 hrs by MTS assay
[15] = target: DNA topoisomerase 2-alpha (Homo sapiens) (UniProt P11388); assay: Inhibition of human recombinant DNA topoisomerase 2alpha-mediated DNA cleavage assessed as decrease in relaxation of supercoiled plasmid substrate DNA at 100 uM after 30 mins by agarose gel electrophoresis
[16] = target: T1, DNA topoisomerase 1 (Homo sapiens); assay: Induction of poisoning activity in human recombinant DNA topoisomerase 1 assessed as enhancement of in relaxation of supercoiled plasmid substrate DNA at 100 uM after 30 mins by agarose gel electrophoresis
Method in brief: (§2)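 In the topo I cleavage (poison) assay, the relaxation format was used with 6 units of enzyme for 30 min at 37 °C. Reactions were stopped with SDS, digested with proteinase K and CIA-extracted. DNA was run on 1% agarose with and without ethidium bromide. Poisoning was scored by the presence of the nicked open-circular band, referenced to camptothecin.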

[17] = tested on: Nucleic Acid; assay: Binding affinity to DNA by ethidium bromide staining-based FID assay; design: concentration or dose not given beside the values
[18] = tested on: HT-29; assay: Cytotoxicity against human HT-29 cells after 72 hrs by MTS assay; details: HT-29, 72 h
[19] = tested on: HepG2; assay: Cytotoxicity against human HepG2 cells at 25 uM after 72 hrs by MTS assay
[20] = Cytotoxicity against human CRL7761 cells after 3 days by MTS assay; format: cell-based; details: 72 h; method in brief: as §1
[21] = tested on: HT-29; assay: Cytotoxicity against human HT-29 cells assessed as cell viability at 20 uM after 24 hrs by MTS assay; format: functional; details: HT-29, 24 h, read-out: Activity
[22] = target: T1, DNA topoisomerase 1 (Homo sapiens); assay: Inhibition of human recombinant DNA topoisomerase 1-mediated DNA cleavage assessed as decrease in relaxation of supercoiled plasmid substrate DNA at 5 uM after 30 mins by agarose gel electrophoresis
[23] = tested on: MCF7; assay: Cytotoxicity against human MCF7 cells assessed as cell viability at 20 uM after 72 hrs by MTS assay; details: MCF7, 72 h, read-out: Activity
[24] = tested on: HepG2; assay: Cytotoxicity against human HepG2 cells assessed as cell viability at 25 uM after 72 hrs by MTS assay; details: HepG2, 72 h
[25] = tested on: HepG2; assay: Cytotoxicity against human HepG2 cells assessed as cell viability at 16 uM after 72 hrs by MTS assay; details: HepG2, 72 h, read-out: Activity
[26] = tested on: HT-29; assay: Cytotoxicity against human HT-29 cells assessed as cell viability at 100 uM after 72 hrs by MTS assay; details: HT-29, 72 h
[27] = tested on: HepG2; assay: Cytotoxicity against human HepG2 cells assessed as cell viability at 100 uM after 72 hrs by MTS assay; details: HepG2, 72 h
[28] = tested on: MCF7; assay: Cytotoxicity against human MCF7 cells assessed as cell viability at 100 uM after 72 hrs by MTS assay; details: MCF7, 72 h
[29] = target: T1, DNA topoisomerase 1 (Homo sapiens); assay: Induction of poisoning activity in human recombinant DNA topoisomerase 1 assessed as enhancement of in relaxation of supercoiled plasmid substrate DNA at 25 to 50 uM after 30 mins by agarose gel electrophoresis; method in brief: as §2
[30] = target: T1, DNA topoisomerase 1 (Homo sapiens); assay: Induction of poisoning activity in human recombinant DNA topoisomerase 1 assessed as enhancement of in relaxation of supercoiled plasmid substrate DNA at 75 to 100 uM after 30 mins by agarose gel electrophoresis; method in brief: as §2

DNA topoisomerase 2-alpha (Homo sapiens), sequence (P11388 whole entry): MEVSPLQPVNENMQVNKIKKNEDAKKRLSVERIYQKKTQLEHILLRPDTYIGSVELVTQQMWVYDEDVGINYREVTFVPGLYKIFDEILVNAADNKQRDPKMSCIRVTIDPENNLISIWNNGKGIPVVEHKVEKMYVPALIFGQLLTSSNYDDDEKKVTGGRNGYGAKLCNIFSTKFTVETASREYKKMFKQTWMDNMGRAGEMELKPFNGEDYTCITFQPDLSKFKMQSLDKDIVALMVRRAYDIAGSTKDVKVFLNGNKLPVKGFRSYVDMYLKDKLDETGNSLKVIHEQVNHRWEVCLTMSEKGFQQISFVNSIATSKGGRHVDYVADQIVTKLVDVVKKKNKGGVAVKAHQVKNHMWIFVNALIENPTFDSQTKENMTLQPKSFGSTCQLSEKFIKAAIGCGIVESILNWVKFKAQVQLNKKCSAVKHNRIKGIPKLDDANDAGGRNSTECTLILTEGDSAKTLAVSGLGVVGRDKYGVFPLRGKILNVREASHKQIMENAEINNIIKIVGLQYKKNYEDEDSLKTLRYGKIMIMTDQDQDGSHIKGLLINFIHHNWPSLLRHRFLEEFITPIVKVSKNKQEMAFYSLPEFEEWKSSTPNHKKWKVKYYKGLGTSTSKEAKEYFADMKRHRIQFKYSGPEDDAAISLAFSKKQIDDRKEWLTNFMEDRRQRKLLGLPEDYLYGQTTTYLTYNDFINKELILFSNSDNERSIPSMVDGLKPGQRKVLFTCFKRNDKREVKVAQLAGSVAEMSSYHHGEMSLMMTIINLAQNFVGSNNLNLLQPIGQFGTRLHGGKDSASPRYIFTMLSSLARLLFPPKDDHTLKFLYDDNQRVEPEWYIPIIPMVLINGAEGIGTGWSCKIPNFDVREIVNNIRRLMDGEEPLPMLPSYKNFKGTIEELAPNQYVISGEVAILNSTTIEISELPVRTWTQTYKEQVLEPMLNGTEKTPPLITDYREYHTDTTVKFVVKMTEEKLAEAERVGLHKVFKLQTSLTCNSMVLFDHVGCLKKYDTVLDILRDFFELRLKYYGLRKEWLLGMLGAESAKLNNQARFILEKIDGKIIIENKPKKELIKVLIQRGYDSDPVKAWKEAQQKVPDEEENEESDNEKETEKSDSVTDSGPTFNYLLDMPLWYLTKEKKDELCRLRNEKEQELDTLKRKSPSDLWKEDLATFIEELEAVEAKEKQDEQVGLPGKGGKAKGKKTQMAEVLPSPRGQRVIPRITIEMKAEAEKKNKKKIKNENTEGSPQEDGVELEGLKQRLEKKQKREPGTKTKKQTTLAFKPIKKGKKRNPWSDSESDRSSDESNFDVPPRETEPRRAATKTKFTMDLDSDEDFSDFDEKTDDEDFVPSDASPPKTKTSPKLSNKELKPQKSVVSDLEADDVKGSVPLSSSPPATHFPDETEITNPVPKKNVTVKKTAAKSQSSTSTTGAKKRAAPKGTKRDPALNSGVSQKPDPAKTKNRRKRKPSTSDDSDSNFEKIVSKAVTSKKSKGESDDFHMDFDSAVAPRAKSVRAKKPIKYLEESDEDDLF

For Cc1ccc(S(=O)(=O)n2c(-c3ccccc3)c(C#CCO[C@H]3C[C@H](N)[C@@H](O)[C@H](C)O3)c3ccccc32)cc1, the IC50 [1] was 11.6 µM, the Activity [2] was 100% and the IC50 [3] was 7.7 µM. For the same molecule, the viability at 25 µM [4] was under 1%, the inhibition [5] was 92.8% and the Activity [6] was “inactive”. For the same molecule, the IC50 [7] was 5.8 µM, the viability at 25 µM [8] was under 1% and the inhibition [9] was “inactive”. For the same molecule, the viability at 25 µM [10] was under 1%, the inhibition [11] was “inactive” and the IC50 [12] was 4.7 µM. For the same molecule, the inhibition [13] was “Active”, the Activity [14] was 100% and the inhibition [15] was 103%. For the same molecule, the Activity [16] was “inactive”, the Activity [17] was 49.7% and the IC50 [18] was 7.3 µM. For the same molecule, the Activity [19] was 100% and the IC50 [20] was 24.3 µM.
Molecule Cc1ccc(S(=O)(=O)n2c(-c3ccccc3)c(C#CCO[C@H]3CC[C@H](N)[C@H](C)O3)c3ccccc32)cc1 has an IC50 [1] of 10.1 µM, an Activity [2] of 100% and an IC50 [3] of 9.5 µM. The viability at 25 µM [4] was under 1%, the inhibition [5] was 43.2% and the Activity [6] was “inactive”. For the same molecule, the IC50 [7] was 4.9 µM, the viability at 25 µM [8] was under 1% and the inhibition [9] was “inactive”. The viability at 25 µM [10] was under 1%, the IC50 [12] was 5.1 µM and the inhibition [13] was “Active”. For the same molecule, the Activity [14] was 100%, the inhibition [15] was 86.2% and the Activity [16] was “inactive”. It also gave an Activity [17] of 38.6%, an IC50 [18] of 5.4 µM and an Activity [19] of 100%. The IC50 [20] was 17.5 µM.
C[C@@H]1O[C@@H](OCC#Cc2c(-c3ccccc3)oc3ccccc23)C[C@H](N)[C@@H]1O gave an IC50 [1] of 5.7 µM, an Activity [2] of 100% and an IC50 [3] of 3.2 µM. For the same molecule, the viability at 25 µM [4] was under 1%, the inhibition [5] was 77.8% and the Activity [6] was “inactive”. The IC50 [7] was 4.8 µM, the viability at 25 µM [8] was under 1% and the inhibition [9] was “inactive”. The viability at 25 µM [10] was under 1%, the inhibition [11] was “inactive” and the IC50 [12] was 6.6 µM. For the same molecule, the Activity [14] was 100%, the inhibition [15] was 6.5% and the Activity [16] was “inactive”. For the same molecule, the Activity [17] was 62%, the IC50 [18] was 5.2 µM and the Activity [19] was 100%. It also gave an IC50 [20] of 16.7 µM.
COc1cccc2c1C(=O)c1c(O)c3c(c(O)c1C2=O)C[C@@](O)(C(C)=O)C[C@@H]3O[C@H]1C[C@H](N)[C@H](O)[C@H](C)O1 [DAUNORUBICIN] showed an IC50 [1] of 2.5 µM, an IC50 [3] of 0.7 µM and a viability at 20 µM [21] of 11%. The inhibition [22] was “Active”, the viability at 20 µM [23] was 2% and the IC50 [7] was 1.8 µM. For the same molecule, the viability at 25 µM [24] was 2%, the inhibition [9] was “inactive” and the viability at 25 µM [10] was 11%. The IC50 [12] was 5.5 µM, the viability at 16 µM [25] was 2% and the IC50 [18] was 0.4 µM. The IC50 [20] was 10.5 µM.
For Ic1c(-c2ccccc2)sc2ccccc12, the Activity [6] was “inactive”, the viability at 100 µM [26] was 89% and the Activity [16] was “inactive”. For the same molecule, the viability at 100 µM [27] was 87% and the viability at 100 µM [28] was 111%.
Molecule COc1cccc2c1C(=O)c1c(O)c3c(c(O)c1C2=O)C[C@@](O)(C(=O)CO)C[C@@H]3O[C@H]1C[C@H](N)[C@H](O)[C@H](C)O1 [DOXORUBICIN] has an IC50 [1] of 10.4 µM, an IC50 [3] of 1 µM and a viability at 25 µM [4] of 8%. For the same molecule, the viability at 20 µM [21] was 43%, the inhibition [22] was “Active” and the Activity [6] was “inactive”. The viability at 20 µM [23] was 47%, the IC50 [7] was 3.5 µM and the inhibition [9] was “inactive”. It also gave a viability at 25 µM [10] of 43%, an IC50 [12] of 16.8 µM and a viability at 16 µM [25] of 8%. For the same molecule, the IC50 [18] was 0.6 µM and the IC50 [20] was over 25 µM.
In the case of CC[C@@]1(O)C(=O)OCc2c1cc1n(c2=O)Cc2cc3ccccc3nc2-1, the Activity [6] is reported as “inactive” and the Activity [16] is reported as “inactive”.
In the case of Cc1ccc(S(=O)(=O)n2c(-c3ccccc3)c(C#CCO[C@H]3C[C@H](N)[C@H](O)[C@H](C)O3)c3ccccc32)cc1, the IC50 [1] is reported as 10.2 µM, the Activity [2] is reported as 100% and the IC50 [3] is reported as 5.9 µM. For the same molecule, the viability at 25 µM [4] was under 1%, the inhibition [5] was 80.1% and the Activity [29] was “inactive”. For the same molecule, the Activity [6] was “inactive”, the IC50 [7] was 5 µM and the viability at 25 µM [8] was under 1%. The inhibition [9] was “inactive”, the viability at 25 µM [10] was under 1% and the inhibition [11] was “inactive”. The IC50 [12] was 4.8 µM, the inhibition [13] was “Active” and the Activity [14] was 100%. For the same molecule, the inhibition [15] was 101%, the Activity [16] was “inactive” and the Activity [17] was 47.9%. For the same molecule, the Activity [30] was “inactive”, the IC50 [18] was 6.3 µM and the Activity [19] was 100%. It also gave an IC50 [20] of 16.5 µM.
